Experimental data as given in ChEMBL document CHEMBL2380260, “Structure-activity relationship of N,N'-disubstituted pyrimidinetriones as Ca(V)1.3 calcium channel-selective antagonists for Parkinson's disease” (J Med Chem, 2013).

Assays:
[1] = target: Voltage-dependent L-type calcium channel subunit alpha-1C (Oryctolagus cuniculus, UniProt P15381); test: Antagonist activity at rabbit CaV1.2alpha1C transfected in HEK293 cells by FLIPR assay; assay type: cell-based
Summary of the method: (§1)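 HEK293 cells stably expressing the L-type channel (rat CaV1.3 α1D with all alternative splice sites, or rabbit CaV1.2 α1C), each co-expressed with rat β3 and α2δ-1 subunits. Cells plated at 4 × 10⁴ cells/well and cultured in DMEM with 10% FBS for 4 days. Calcium influx read by Fluo-8 no-wash dye fluorescence on FLIPR Tetra. IC50 from triplicate percent-inhibition data fitted to a one-site sigmoidal model.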

[2] = Selectivity ratio of IC50 for rabbit CaV1.2alpha1C to IC50 for rat CaV1.3alpha1D
Summary of the method: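 Selectivity is defined as […] the ratio of the CaV1.2 IC50 to the CaV1.3 IC50. Both IC50s come from the Fluo-8 FLIPR calcium influx assay in stably transfected HEK293 cells, each run in triplicate and fitted to a one-site sigmoidal model.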

[3] = target: Voltage-dependent L-type calcium channel subunit alpha-1D (Rattus norvegicus, UniProt P27732); test: Antagonist activity at rat CaV1.3alpha1D transfected in HEK293 cells by FLIPR assay; assay type: cell-based; summary of the method: as §1
Chain of Voltage-dependent L-type calcium channel subunit alpha-1D (P27732 whole entry): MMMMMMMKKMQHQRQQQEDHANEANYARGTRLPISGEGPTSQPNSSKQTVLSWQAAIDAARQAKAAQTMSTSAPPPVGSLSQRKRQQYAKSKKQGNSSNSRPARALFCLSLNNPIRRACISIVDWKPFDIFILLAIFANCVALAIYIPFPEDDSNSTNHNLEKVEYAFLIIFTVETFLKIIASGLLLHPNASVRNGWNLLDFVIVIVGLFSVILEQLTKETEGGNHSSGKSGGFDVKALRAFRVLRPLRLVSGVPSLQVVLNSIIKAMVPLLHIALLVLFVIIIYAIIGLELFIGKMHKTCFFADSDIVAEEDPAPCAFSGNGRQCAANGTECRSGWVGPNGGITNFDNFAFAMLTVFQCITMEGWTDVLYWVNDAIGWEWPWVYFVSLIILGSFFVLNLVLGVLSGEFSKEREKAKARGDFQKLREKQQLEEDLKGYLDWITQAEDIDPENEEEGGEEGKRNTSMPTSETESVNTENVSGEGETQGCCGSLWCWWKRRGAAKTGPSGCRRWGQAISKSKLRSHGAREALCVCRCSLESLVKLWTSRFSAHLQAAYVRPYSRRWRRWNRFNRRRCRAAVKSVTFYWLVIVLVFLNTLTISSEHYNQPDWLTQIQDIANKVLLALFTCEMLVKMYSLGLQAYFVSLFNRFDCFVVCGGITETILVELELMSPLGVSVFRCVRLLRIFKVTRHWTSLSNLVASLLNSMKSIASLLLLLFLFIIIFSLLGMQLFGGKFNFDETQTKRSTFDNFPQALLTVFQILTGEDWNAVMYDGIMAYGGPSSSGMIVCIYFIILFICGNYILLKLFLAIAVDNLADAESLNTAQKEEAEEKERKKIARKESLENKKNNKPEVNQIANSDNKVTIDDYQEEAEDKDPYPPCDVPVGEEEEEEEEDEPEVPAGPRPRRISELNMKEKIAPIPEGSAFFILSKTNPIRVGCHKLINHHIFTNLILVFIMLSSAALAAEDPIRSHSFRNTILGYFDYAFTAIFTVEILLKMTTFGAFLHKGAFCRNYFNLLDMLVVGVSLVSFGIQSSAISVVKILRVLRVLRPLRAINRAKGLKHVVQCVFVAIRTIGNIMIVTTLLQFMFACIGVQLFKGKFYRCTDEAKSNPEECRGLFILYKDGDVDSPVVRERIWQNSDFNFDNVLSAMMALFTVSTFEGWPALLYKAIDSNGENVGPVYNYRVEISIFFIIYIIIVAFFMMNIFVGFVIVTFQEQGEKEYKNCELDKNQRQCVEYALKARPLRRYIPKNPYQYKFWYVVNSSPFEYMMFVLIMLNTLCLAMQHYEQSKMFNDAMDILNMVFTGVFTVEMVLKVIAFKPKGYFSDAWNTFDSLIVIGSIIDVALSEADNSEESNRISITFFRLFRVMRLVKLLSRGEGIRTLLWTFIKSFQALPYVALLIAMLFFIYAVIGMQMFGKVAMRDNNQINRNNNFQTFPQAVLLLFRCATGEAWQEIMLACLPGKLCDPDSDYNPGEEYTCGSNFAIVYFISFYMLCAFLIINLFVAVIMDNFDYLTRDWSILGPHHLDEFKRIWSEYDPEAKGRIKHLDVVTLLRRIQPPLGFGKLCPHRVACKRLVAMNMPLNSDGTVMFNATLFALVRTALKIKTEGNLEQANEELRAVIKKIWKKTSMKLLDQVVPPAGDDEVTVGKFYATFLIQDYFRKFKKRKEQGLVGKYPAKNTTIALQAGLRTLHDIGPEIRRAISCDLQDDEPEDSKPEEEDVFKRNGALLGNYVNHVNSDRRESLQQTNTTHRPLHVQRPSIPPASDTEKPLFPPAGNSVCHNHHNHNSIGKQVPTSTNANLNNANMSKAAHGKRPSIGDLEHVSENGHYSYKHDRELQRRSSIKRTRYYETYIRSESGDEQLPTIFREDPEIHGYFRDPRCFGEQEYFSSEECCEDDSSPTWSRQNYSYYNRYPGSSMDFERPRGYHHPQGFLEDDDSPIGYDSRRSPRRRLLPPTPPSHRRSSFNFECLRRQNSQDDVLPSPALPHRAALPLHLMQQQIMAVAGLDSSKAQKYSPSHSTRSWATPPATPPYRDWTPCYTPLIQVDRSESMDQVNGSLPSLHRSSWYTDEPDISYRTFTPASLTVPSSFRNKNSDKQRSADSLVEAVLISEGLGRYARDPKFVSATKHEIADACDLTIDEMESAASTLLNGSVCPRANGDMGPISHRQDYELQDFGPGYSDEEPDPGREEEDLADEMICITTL

Chain of Voltage-dependent L-type calcium channel subunit alpha-1C (P15381 whole entry, canonical isoform): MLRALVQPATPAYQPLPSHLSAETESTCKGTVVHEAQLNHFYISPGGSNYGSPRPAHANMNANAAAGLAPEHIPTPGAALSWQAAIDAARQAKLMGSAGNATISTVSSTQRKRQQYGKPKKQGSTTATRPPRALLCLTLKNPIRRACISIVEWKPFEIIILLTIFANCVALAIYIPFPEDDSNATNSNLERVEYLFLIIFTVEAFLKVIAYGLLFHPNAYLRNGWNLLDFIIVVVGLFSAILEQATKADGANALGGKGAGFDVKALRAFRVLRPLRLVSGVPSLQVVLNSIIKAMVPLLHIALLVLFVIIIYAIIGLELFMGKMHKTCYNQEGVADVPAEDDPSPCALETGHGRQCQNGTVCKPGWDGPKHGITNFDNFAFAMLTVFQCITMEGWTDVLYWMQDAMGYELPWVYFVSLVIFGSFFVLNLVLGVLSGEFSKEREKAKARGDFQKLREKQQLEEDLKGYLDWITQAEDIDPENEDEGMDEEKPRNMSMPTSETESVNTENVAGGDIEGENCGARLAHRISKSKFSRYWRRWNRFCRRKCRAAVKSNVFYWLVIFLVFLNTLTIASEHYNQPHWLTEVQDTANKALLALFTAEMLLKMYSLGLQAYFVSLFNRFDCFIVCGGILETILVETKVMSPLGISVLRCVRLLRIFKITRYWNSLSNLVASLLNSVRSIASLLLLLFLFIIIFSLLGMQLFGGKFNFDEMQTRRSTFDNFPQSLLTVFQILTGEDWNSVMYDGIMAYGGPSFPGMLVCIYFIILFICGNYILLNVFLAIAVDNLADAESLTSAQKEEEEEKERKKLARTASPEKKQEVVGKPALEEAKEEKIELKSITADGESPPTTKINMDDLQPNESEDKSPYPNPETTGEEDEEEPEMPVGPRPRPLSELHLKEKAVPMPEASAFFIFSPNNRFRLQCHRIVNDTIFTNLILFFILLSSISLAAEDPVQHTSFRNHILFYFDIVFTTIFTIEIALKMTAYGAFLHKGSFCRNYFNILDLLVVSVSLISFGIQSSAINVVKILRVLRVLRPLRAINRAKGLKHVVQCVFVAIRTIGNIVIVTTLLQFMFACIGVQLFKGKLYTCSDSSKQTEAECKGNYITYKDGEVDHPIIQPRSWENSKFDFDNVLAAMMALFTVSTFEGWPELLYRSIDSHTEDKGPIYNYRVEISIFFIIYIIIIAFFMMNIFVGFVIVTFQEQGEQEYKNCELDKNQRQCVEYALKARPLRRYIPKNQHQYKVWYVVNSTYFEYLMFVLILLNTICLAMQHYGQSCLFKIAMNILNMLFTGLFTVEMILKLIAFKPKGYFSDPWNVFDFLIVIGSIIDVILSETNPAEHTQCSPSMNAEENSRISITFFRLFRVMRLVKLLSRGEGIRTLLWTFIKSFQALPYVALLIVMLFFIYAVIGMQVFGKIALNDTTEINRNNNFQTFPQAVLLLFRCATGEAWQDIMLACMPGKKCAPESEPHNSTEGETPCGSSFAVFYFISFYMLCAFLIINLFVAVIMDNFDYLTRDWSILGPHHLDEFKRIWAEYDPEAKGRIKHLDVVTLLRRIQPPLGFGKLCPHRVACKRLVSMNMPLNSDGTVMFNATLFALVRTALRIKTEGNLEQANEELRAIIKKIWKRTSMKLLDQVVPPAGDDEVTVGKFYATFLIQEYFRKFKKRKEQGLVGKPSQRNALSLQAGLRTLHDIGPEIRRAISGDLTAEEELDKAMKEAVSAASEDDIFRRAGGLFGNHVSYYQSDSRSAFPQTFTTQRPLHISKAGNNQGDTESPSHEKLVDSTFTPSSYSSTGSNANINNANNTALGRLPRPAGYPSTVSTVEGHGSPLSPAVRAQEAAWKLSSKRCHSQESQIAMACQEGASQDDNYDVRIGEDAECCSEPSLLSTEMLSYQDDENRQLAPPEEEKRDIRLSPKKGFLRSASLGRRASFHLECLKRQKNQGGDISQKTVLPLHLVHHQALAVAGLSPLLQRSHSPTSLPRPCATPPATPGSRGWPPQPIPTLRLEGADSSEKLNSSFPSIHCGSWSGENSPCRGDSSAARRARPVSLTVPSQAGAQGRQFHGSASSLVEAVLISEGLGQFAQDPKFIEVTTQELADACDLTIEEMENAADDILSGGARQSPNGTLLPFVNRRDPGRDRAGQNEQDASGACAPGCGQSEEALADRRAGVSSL

Molecule `O=C1CC(=O)N([C@@H]2C[C@@H]3CC[C@H]2C3)C(=O)N1CCc1ccc(Cl)cc1` has an IC50 [1] of 54 µM, a Ratio IC50 [2] of 11 and an IC50 [3] of 1.9 µM.
For `C[C@H]1CCC[C@@H]1N1C(=O)CC(=O)N(CCc2cccc(Cl)c2)C1=O` (racemic), the IC50 [1] was 21 µM, the Ratio IC50 [2] was 1.8 and the IC50 [3] was 11 µM.
In the case of `C[C@@H](C1CCCCC1)N1C(=O)CC(=O)N(CCc2ccc(Cl)cc2)C1=O`, the IC50 [1] is reported as over 100 µM, the Ratio IC50 [2] is reported as over 12 and the IC50 [3] is reported as 8.3 µM.
Work on `CC(C)(CN1C(=O)CC(=O)N(C2CCCC2)C1=O)c1cccc(Cl)c1` yielded an IC50 [1] of 12.6 µM, a Ratio IC50 [2] of 4.9 and an IC50 [3] of 2.4 µM.
Molecule `O=C1CC(=O)N(C2CCCC2)C(=O)N1CC(c1ccccc1)c1ccccc1` has an IC50 [1] of 8.1 µM, a Ratio IC50 [2] of 1.6 and an IC50 [3] of 5.2 µM.
`C[C@H]1CCC[C@H]1N1C(=O)CC(=O)N(CCc2cccc(Cl)c2)C1=O` showed an IC50 [1] of 9.3 µM, a Ratio IC50 [2] of 1.3 and an IC50 [3] of 7.3 µM.
`O=C1CC(=O)N(C2CCCC2)C(=O)N1CCc1ccc(OCc2ccccc2)cc1` gave an IC50 [1] of 18.7 µM, a Ratio IC50 [2] of 0.5 and an IC50 [3] of 34.1 µM.
Molecule `O=C1CC(=O)N(C2CC3CCC2C3)C(=O)N1CCc1ccc(Cl)cc1` (mixture of isomers) has an IC50 [1] of 50 µM, a Ratio IC50 [2] of 8.9 and an IC50 [3] of 5.6 µM.
`O=C1CC(=O)N([C@@H]2C[C@@H]3CC[C@H]2C3)C(=O)N1CCc1cccc(Cl)c1` showed an IC50 [1] of over 100 µM, a Ratio IC50 [2] of over 50 and an IC50 [3] of 2 µM.
For `C[C@@H]1CCC[C@@H]1N1C(=O)CC(=O)N(CCc2cccc(Cl)c2)C1=O`, the IC50 [1] was 13 µM, the Ratio IC50 [2] was 2.3 and the IC50 [3] was 5.5 µM.
`CC(=O)O[C@@H]1CCC[C@@H]1N1C(=O)CC(=O)N(CCc2cccc(Cl)c2)C1=O` showed an IC50 [1] of 23.4 µM, a Ratio IC50 [2] of 0.6 and an IC50 [3] of 38.6 µM.
`C[C@H](C1CCCCC1)N1C(=O)CC(=O)N(CCc2ccc(Cl)cc2)C1=O` showed an IC50 [1] of over 100 µM, a Ratio IC50 [2] of over 12 and an IC50 [3] of 8.1 µM.
For `O=C(OCCc1cccc(F)c1)[C@H]1CC[C@@H](N2C(=O)CC(=O)N(CCc3cccc(Cl)c3)C2=O)C1`, the IC50 [1] was 6.7 µM, the Ratio IC50 [2] was 0.7 and the IC50 [3] was 9.7 µM.
`CC(CN1C(=O)CC(=O)N(C2CC3CCC2C3)C1=O)c1cccc(Cl)c1` (mixture of isomers) showed an IC50 [1] of 5.1 µM, a Ratio IC50 [2] of 2.1 and an IC50 [3] of 2.4 µM.
Work on `O=C1CC(=O)N([C@H]2C[C@H]3CC[C@@H]2C3)C(=O)N1CCc1cccc(Cl)c1` yielded an IC50 [1] of over 100 µM, a Ratio IC50 [2] of over 29 and an IC50 [3] of 3.5 µM.
Work on `CC1(C)CCC[C@H]1N1C(=O)CC(=O)N(CCc2cccc(Cl)c2)C1=O` yielded an IC50 [1] of 4.7 µM, a Ratio IC50 [2] of 1.9 and an IC50 [3] of 2.5 µM.
Work on `O=C1CC(=O)N(C2CCCC2)C(=O)N1CCc1ccc(Cl)c(Cl)c1` yielded an IC50 [1] of 3.4 µM, a Ratio IC50 [2] of 2.7 and an IC50 [3] of 1.2 µM.
For `O=C1CC(=O)N(C2CCCC2)C(=O)N1CCCc1ccccc1`, the IC50 [1] was 21.9 µM, the Ratio IC50 [2] was 2.9 and the IC50 [3] was 7.6 µM.
For `CC1(C)CCC[C@@H]1N1C(=O)CC(=O)N(CCc2cccc(Cl)c2)C1=O`, the IC50 [1] was 3.5 µM, the Ratio IC50 [2] was 1.6 and the IC50 [3] was 2.1 µM.
`COc1ccc(CCN(C)CCCC(C#N)(c2ccc(OC)c(OC)c2)C(C)C)cc1OC` (stereo unspecified) showed a Ratio IC50 [2] of under 2.
With `O=C1CC(=O)N(C2CCCC2)C(=O)N1CCc1cc(C(F)(F)F)cc(C(F)(F)F)c1` the IC50 [1] was 2.6 µM, the Ratio IC50 [2] was 1.8 and the IC50 [3] was 1.4 µM.
